From ChEMBL document CHEMBL2417529, “An expedient, ionic liquid mediated multi-component synthesis of novel piperidone grafted cholinesterase enzymes inhibitors and their molecular modeling study” (Eur J Med Chem, 2013) come the findings set out here.

The target of one assay is Cholinesterase (Equus caballus, UniProt P81908). The experiment in a line: Inhibition of horse serum BChE using S-butyrylthiocholine chloride as substrate preincubated for 15 mins followed by substrate addition measured after 30 mins by Ellman's microplate assay. In outline:
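Equine serum BChE preincubated with test samples in 0.1 M sodium phosphate buffer pH 8 for 15 min at 25 °C. DTNB added, then S-butyrylthiocholine chloride (14 mM stock). Colored product read at 412 nm 30 min after reaction start. Final DMSO 1%; triplicates; blank-corrected absorbance; % inhibition versus control; IC50 from five concentrations.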
(Ellman's reagent forms a yellow product with free thiols.)

A short description of assay [1]: Selectivity ratio of IC50 for horse serum BChE to IC50 for electric eel AChE. In a few lines: (§1)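 Ratio of IC50s from Ellman microplate assays in 0.1 M sodium phosphate pH 8 with 1% final DMSO. AChE (Electrophorus electricus) used acetylthiocholine iodide; BChE (equine serum) used S-butyrylthiocholine chloride, each 14 mM stock. Enzyme and sample preincubated 15 min at 25 °C, then DTNB and substrate added. A412 read at 30 min in triplicate; IC50 from five concentrations.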

Another assay addresses Acetylcholinesterase (Electrophorus electricus, UniProt O42275). The experiment in a line: Inhibition of electric eel AChE using acetylthiocholine iodide as substrate preincubated for 15 mins followed by substrate addition measured after 30 mins by Ellman's microplate assay.
Assay [2] in a line: Selectivity ratio of IC50 for electric eel AChE to IC50 for horse serum BChE. In outline: as §1

Chain of Cholinesterase (P81908 whole entry): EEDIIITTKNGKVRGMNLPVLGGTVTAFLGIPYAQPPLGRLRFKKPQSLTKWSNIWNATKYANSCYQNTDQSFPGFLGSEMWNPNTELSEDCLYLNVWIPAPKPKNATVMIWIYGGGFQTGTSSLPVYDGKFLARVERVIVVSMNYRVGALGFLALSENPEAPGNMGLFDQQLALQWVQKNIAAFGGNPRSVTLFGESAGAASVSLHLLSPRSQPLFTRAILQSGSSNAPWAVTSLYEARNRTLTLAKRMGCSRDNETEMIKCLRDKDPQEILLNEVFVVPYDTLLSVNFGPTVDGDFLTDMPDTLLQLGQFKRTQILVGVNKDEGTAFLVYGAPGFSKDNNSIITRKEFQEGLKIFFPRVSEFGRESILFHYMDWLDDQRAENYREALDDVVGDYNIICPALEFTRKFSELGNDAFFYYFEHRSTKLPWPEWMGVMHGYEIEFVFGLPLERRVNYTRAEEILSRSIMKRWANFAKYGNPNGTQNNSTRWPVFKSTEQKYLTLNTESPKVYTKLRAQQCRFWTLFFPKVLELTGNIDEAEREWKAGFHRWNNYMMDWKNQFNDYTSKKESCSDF
Chain of Acetylcholinesterase (O42275 whole entry): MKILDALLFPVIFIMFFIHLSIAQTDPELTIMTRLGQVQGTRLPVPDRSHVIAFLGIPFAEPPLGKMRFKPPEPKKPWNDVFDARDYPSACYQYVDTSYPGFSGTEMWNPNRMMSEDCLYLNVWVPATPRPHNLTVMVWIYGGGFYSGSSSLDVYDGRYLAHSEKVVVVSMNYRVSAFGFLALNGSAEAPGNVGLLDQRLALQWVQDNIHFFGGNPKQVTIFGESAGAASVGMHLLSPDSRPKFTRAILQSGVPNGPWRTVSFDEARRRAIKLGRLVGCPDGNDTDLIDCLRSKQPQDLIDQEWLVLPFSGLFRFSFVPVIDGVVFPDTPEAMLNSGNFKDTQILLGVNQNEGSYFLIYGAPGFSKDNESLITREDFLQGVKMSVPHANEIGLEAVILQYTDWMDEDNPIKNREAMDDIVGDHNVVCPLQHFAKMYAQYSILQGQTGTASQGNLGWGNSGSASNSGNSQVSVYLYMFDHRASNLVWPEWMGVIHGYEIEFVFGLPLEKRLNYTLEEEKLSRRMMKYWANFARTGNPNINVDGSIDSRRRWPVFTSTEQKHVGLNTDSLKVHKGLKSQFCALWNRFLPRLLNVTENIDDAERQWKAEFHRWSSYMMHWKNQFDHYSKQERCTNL

A word on the IC50: it is the concentration at which inhibition is half-maximal. The low end stands for higher potency, the high end for lower potency. Turning to `S=C1NC2=C(CN(CCN3CCOCC3)C/C2=C\c2ccc(Cl)cc2)C(c2ccc(Cl)cc2)N1` (stereo unspecified), the IC50 on Cholinesterase turned out to be 4.28 µM; against Acetylcholinesterase, 5.49 µM. Besides, the Ratio IC50 is 0.78 in assay [1] and 1.28 in assay [2].
The corresponding values for `CCN1CC2=C(NC(=S)NC2c2ccccc2C)/C(=C/c2ccccc2C)C1` (stereo unspecified) are 3.93 µM, 6.17 µM, 0.64 and 1.57.
Take `CCN1CC2=C(NC(=S)NC2c2ccc(F)cc2)/C(=C/c2ccc(F)cc2)C1` (stereo unspecified): the results for the IC50 against Cholinesterase and at Acetylcholinesterase were 5.98 µM and 2.07 µM, respectively. In addition, the Ratio IC50 in assay [1] was determined as 2.76; in assay [2] it was 0.36.
The matching figures for `CCN1CC2=C(NC(=S)NC2c2ccc(Cl)cc2)/C(=C/c2ccc(Cl)cc2)C1` (stereo unspecified): 5.88 µM, 1.29 µM, 4.56 and 0.22.
`COc1ccccc1/C=C1\CN(CCN2CCOCC2)CC2=C1NC(=S)NC2c1ccccc1OC` (stereo unspecified): the IC50 at Cholinesterase worked out at 5.93 µM; at Acetylcholinesterase it was 8.39 µM. Also, the results for the Ratio IC50 in assay [1] and in assay [2] were 0.71 and 1.42, respectively.
`S=C1NC2=C(CN(CCN3CCOCC3)C/C2=C\c2ccccc2)C(c2ccccc2)N1` (stereo unspecified): the IC50 was 3.23 µM against Cholinesterase and 4.49 µM at Acetylcholinesterase. Moreover, the results for the Ratio IC50 in assay [1] and in assay [2] were 0.72 and 1.39, respectively.
Regarding `CCN1CC2=C(NC(=S)NC2c2ccccc2F)/C(=C/c2ccccc2F)C1` (stereo unspecified), the IC50 against Cholinesterase came to 4.48 µM; against Acetylcholinesterase, 5.54 µM. Also, the Ratio IC50 was 0.81 in assay [1] and 1.24 in assay [2].
Turning to `CCN1CC2=C(NC(=S)NC2c2ccc(Cl)cc2Cl)/C(=C/c2ccc(Cl)cc2Cl)C1` (stereo unspecified), the IC50 against Cholinesterase is 3.61 µM; at Acetylcholinesterase it was 8.75 µM. The Ratio IC50 in assay [1] was 0.41; in assay [2], 2.42.
As to `CCN1CC2=C(NC(=S)NC2c2ccc(C)cc2)/C(=C/c2ccc(C)cc2)C1` (stereo unspecified), the IC50 against Cholinesterase worked out at 4.73 µM; against Acetylcholinesterase, 5.02 µM. The Ratio IC50 was 0.94 in assay [1] and 1.06 in assay [2].
In the case of `Fc1ccc(/C=C2\CN(CCN3CCOCC3)CC3=C2NC(=S)NC3c2ccc(F)cc2)cc1` (stereo unspecified), the IC50 at Cholinesterase was determined as 3.41 µM; against Acetylcholinesterase, 6.72 µM. Further, the Ratio IC50 in assay [1] worked out at 0.51; in assay [2] it was 1.97.
The matching figures for `CCN1CC2=C(NC(=S)NC2c2ccccc2)/C(=C/c2ccccc2)C1` (stereo unspecified): 4.2 µM, 0.92 µM, 4.56 and 0.22.
The matching figures for `CCN1CC2=C(NC(=S)NC2c2ccccc2OC)/C(=C/c2ccccc2OC)C1` (stereo unspecified): 8.13 µM, 4.92 µM, 1.65 and 0.61.
Consider `S=C1NC2=C(CN(CCN3CCOCC3)C/C2=C\c2ccc(Cl)cc2Cl)C(c2ccc(Cl)cc2Cl)N1` (stereo unspecified), for which the values for the IC50 against Cholinesterase and at Acetylcholinesterase were 5.87 µM and 8.67 µM, respectively. Besides, the Ratio IC50 in assay [1] came to 0.68; in assay [2], 1.47.
The corresponding values for `Cc1ccccc1/C=C1\CN(CCN2CCOCC2)CC2=C1NC(=S)NC2c1ccccc1C` (stereo unspecified) are 1.89 µM, 8.15 µM, 0.23 and 4.31.
For `CCN1CC2=C(NC(=S)NC2c2cccc([N+](=O)[O-])c2)/C(=C/c2cccc([N+](=O)[O-])c2)C1` (stereo unspecified), the results for the IC50 against Cholinesterase and at Acetylcholinesterase were 5.11 µM and 7.88 µM, respectively. The values for the Ratio IC50 in assay [1] and in assay [2] were 0.65 and 1.54, respectively.
The corresponding values for `S=C1NC2=C(CN(CCN3CCOCC3)C/C2=C\c2ccccc2Cl)C(c2ccccc2Cl)N1` (stereo unspecified) are 2.44 µM, 6.75 µM, 0.36 and 2.77.
As for `Fc1ccccc1/C=C1\CN(CCN2CCOCC2)CC2=C1NC(=S)NC2c1ccccc1F` (stereo unspecified), the figures for the IC50 on Cholinesterase and against Acetylcholinesterase were 2.97 µM and 9.32 µM, respectively. The figures for the Ratio IC50 in assay [1] and in assay [2] were 0.32 and 3.14, respectively.
The matching figures for `CCN1CC2=C(NC(=S)NC2c2ccccc2Cl)/C(=C/c2ccccc2Cl)C1` (stereo unspecified): 3.57 µM, 8.22 µM, 0.43 and 2.3.
The matching figures for `Cc1ccc(/C=C2\CN(CCN3CCOCC3)CC3=C2NC(=S)NC3c2ccc(C)cc2)cc1` (stereo unspecified): 3.58 µM, 7.16 µM, 0.5 and 2.
